Bioassay records: PubChem BioAssay, Johns Hopkins Ion Channel Center
Compounds with a hit are over-represented: about 2.3% of the library has one in this group of screens.
TRPC4 PAM = allosteric potentiators of mouse TRPC4 channel; Q9QUQ5; HEK293 TRPC4beta/mu-opioid, DAMGO EC20, Fluo-4 Ca2+ flux; active compounds read high; B-score at 10 µM; hit rate 0.42% among 310,000; AID 2227;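 active means B-score of calcium response area above 5 SD of library B-scores, with initial fluorescence ratio within 5 SD of library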
TRPC4 act = opens the mouse TRPC4 cation channel | AID 2237 | hit rate 0.49% among 310,000 | B-score at 10 µM | HEK293 TRPC4beta/mu-opioid, Fluo4 calcium fluorescence; active compounds read high;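 active means B-score above 5 SD of library B-scores, and initial fluorescence ratio not above library mean plus 5 SD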;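 further: positive B-score marks a calcium rise read as TRPC4 activation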
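Assay system: HEK293 stable line with TRPC4beta plus mu-opioid receptor; schedule: 45 min room-temperature Fluo4 loading, 110 s read; technique: kinetic Fluo4 calcium fluorescence; evaluation: integrated baseline-normalised fluorescence ratio, converted to per-well B score; controls: buffer (low) and maximal DAMGO (high)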
TRPC6 activator = activates the mouse TRPC6 cation channel. Q61143. HEK293-TRPC6 membrane potential dye fluorescence; active compounds read high. B-score at 10 µM. hit rate 0.13% among 310,000. AID 2550;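 active means B-score of the integrated fluorescence ratio above library mean plus 3 SD, and starting fluorescence ratio within library mean plus 5 SD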;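 further: higher score means more depolarization so channel activation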
Target sequence (Q61143 whole entry, looked up): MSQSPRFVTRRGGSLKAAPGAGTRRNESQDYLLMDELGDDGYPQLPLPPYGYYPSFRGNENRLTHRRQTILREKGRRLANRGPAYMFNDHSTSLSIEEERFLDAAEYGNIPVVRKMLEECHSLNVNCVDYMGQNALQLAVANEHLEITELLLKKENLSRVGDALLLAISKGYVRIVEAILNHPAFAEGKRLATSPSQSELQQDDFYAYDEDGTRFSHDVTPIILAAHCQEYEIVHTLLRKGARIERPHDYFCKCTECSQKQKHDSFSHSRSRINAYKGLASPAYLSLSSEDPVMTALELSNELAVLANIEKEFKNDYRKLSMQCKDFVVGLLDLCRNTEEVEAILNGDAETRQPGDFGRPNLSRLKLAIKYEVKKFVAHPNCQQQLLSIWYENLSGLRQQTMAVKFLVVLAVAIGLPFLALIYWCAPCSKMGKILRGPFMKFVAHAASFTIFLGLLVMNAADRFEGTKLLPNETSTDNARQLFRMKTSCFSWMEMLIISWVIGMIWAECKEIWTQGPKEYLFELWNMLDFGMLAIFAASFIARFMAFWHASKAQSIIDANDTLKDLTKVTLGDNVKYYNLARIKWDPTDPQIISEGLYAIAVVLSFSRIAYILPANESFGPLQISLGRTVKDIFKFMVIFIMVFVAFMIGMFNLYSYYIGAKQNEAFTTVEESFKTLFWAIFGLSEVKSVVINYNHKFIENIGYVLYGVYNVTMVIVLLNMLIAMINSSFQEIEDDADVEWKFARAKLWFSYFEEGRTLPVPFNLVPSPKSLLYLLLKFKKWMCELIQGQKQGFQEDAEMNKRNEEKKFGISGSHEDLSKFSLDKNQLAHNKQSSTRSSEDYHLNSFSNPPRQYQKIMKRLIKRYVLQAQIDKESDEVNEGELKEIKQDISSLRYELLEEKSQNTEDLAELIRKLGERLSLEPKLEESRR
TRPC6 inh = mouse TRPC6 channel inhibition | B-score at 10 µM | Q61143 | HEK293-TRPC6, membrane potential dye, ACh-evoked depolarization; active compounds read low | AID 2553 | hit rate 1.1% among 310,000;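 active means B-score under library mean minus 3 SD, initial fluorescence not abnormally high, positive integrated signal ratio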;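 further: B-score derived from integrated fluorescence ratio over the kinetic read; more negative B-score means stronger inhibition of depolarization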
TRPC4 block = blocks the mouse TRPC4 cation channel. AID 2247. B-score at 10 µM. Q9QUQ5. hit rate 0.39% among 300,000. HEK293 TRPC4beta/mu-opioid, DAMGO-evoked Fluo4 calcium flux; active compounds read low;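 active means B-score over 3 SD under the library average, no early fluorescence shift, positive overall ratio signal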
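Material: HEK293 cells with stable TRPC4beta plus mu-opioid receptor expression; probe or stimulus: DAMGO in two steps, submaximal then maximal; technique: Fluo4 calcium fluorescence by kinetic imaging, 5 s 1 Hz baseline; measure: integrated fluorescence ratio relative to baseline, converted to per-well B score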
TRPC4 spec 2 = second selectivity test of TRPC6 inhibitors: effect on mouse TRPC4 | shares compounds with TRPC6 inh | HEK293 TRPC4/MOR, membrane potential dye fluorescence; channel activated by saturating DAMGO dose | inhibition, % at 10 µM | hit rate 42% among 920;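 active means compounds whose fluorescence signal differed from control wells by over 3 SD, either direction, in both duplicate plates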
TRPC4 spec = selectivity of TRPC6 inhibitors: effect on mouse TRPC4; shares compounds with TRPC6 inh; HEK293 TRPC4/mu-opioid, membrane potential fluorescence; activity change, negative = inhibition, % at 10 µM; hit rate 61% among 920;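 active means rise or fall in signal beyond 3 SD of buffer-only wells in both replicate plates, either sign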;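 further: integrated kinetic ratio of fluorescence range over baseline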
HEK293 MPD ctr 2-1 = second check of TRPC6 inhibitor effects in parental HEK293 cells. shares compounds with TRPC6 inh. parental HEK293 membrane potential dye fluorescence; maximal acetylcholine challenge after compound addition. signal change vs control, % at 10 µM. hit rate 31% among 920. AID 2779;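 active means membrane potential signal moving either way by over 3 SD of the maximum-effect control, in both duplicate plates, meaning non-specific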
HEK293 MPD ctr-1 = checks TRPC6 inhibitor effects in parental HEK293 cells | shares compounds with TRPC6 inh | parental HEK293 membrane potential dye fluorescence | membrane potential signal change, % at 10 µM | hit rate 60% among 920 | AID 2780;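 active means membrane potential signal shifting up or down by more than 3 SD of buffer-only wells, on both duplicate plates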
HEK293 MPD ctr-2 = counter-screen for TRPC6 modulators: effect in parental HEK293 cells; shares compounds with TRPC6 inh; membrane potential dye fluorescence; membrane potential signal change, % at 10 µM; hit rate 51% among 2,400; AID 488924;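 active means membrane potential signal moves up or down beyond 5 SD from buffer-only wells, on both duplicate plates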
HEK293 MPD ctr 2-2 = second check of TRPC6 modulator effects in parental HEK293 cells | shares compounds with TRPC6 inh | membrane potential dye fluorescence; after compound, maximal acetylcholine stimulation | inhibition, % at 10 µM | hit rate 14% among 2,400;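 active means membrane potential signal drops by more than 5 SD from the mean control signal, in both duplicate plates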
TRPC4 ctr mod = mouse TRPC4 off-target activity of TRPC6 modulators. percent change from control (negative = decrease, positive = increase), % at 10 µM. HEK293 TRPC4/mu-opioid, membrane potential fluorescence. shares compounds with TRPC6 inh. hit rate 69% among 2,400;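 active means membrane potential signal moved up or down beyond 5 SD of buffer control wells, in both duplicate plates, actives on both sides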
TRPC4 ctr inh 2 = mouse TRPC4 off-target activity of TRPC6 modulators, second screen | shares compounds with TRPC6 inh | HEK293 TRPC4/mu-opioid, membrane potential dye fluorescence; stimulated with maximal-effect DAMGO | inhibition, % at 10 µM | hit rate 55% among 2,400;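 active means drop in membrane potential signal beyond 5 SD of the control wells in both duplicate plates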;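 further: TRPC4 counter screen for TRPC6 hits run under conditions tuned for TRPC6 not TRPC4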
TRPC6 block conf = mouse TRPC6 inhibitor confirmation. inhibition, % at 10 µM. shares compounds with TRPC6 inh. AID 488960. hit rate 43% among 3,300. HEK293-TRPC6, membrane potential dye, ACh-evoked depolarization;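 active means fluorescence ratio falls more than 5 SD below the full-stimulation control mean, in both duplicate runs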;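 further: integrated fluorescence ratio of peak minus minimum over baseline after agonist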
TRPC6 act confirm = mouse TRPC6 activator confirmation; activation, % at 10 µM; hit rate 11% among 2,800; shares compounds with TRPC6 inh; HEK293-TRPC6 membrane potential dye fluorescence, FDSS;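 active means ratio signal rise beyond 5 SD above unstimulated control wells' mean, seen in both duplicate runs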
Each line names hits and unclear results; the compound was inactive in the other large screens (follow-up assays come after a bar, where shown).

Cc1ccc(OCC(O)CN2CCC(Cc3ccccc3)CC2)c(C)c1 (stereo not drawn)	TRPC6 inh -5.3 | HEK293 MPD ctr-2 448% | HEK293 MPD ctr 2-2 inactive | TRPC4 ctr mod 94% | TRPC4 ctr inh 2 81% | TRPC6 block conf 46%
O=S1(=O)CC(O)C(NCCO)C1 (stereo not drawn)	none
COCCN(Cc1ccco1)C(=O)C1CCCN(c2ncnc3c2nc2n3CCCCC2)C1 (stereo not drawn)	none
COC(=O)CN1C(=S)N(c2ccc(Cl)cc2)C(=O)C1CC(=O)Nc1ccc(Cl)cc1 (stereo not drawn)	TRPC6 inh -6.6 | HEK293 MPD ctr-2 -68% | HEK293 MPD ctr 2-2 inactive | TRPC4 ctr mod -20% | TRPC4 ctr inh 2 32% | TRPC6 block conf inactive | TRPC6 act confirm inactive
CN(C)CCN(C(=O)c1ccco1)c1nc2cc3c(cc2s1)OCCO3	TRPC6 inh -5.3 | HEK293 MPD ctr-2 -136% | HEK293 MPD ctr 2-2 inactive | TRPC4 ctr mod -40% | TRPC4 ctr inh 2 88% | TRPC6 block conf 60% | TRPC6 act confirm inactive
O=C(Cc1ccc([N+](=O)[O-])cc1)c1c(O)cc(O)cc1O	TRPC6 inh -5.5 | HEK293 MPD ctr-2 -62% | HEK293 MPD ctr 2-2 inactive | TRPC4 ctr mod -19% | TRPC4 ctr inh 2 52% | TRPC6 block conf 52% | TRPC6 act confirm inactive
CCOCc1cn(CC(=O)c2ccc(Cl)cc2)c(C)nc1=N	TRPC4 block -8
CCOC(=O)Cc1csc(NC(=O)/C=C/c2ccc(OC)cc2)n1	none
CCN(CC)CCN(C(=O)c1ccc2c(c1)OCCO2)c1nc2cc3c(cc2s1)OCO3	TRPC6 inh -5.8 | HEK293 MPD ctr-2 inactive | HEK293 MPD ctr 2-2 inactive | TRPC4 ctr mod -23% | TRPC4 ctr inh 2 84% | TRPC6 block conf 50% | TRPC6 act confirm inactive
CCOC(=O)c1c(CSc2ccccc2)n(C)c2ccc(O)c(CN3CCOCC3)c12	TRPC6 inh -5.5 | HEK293 MPD ctr-2 inactive | HEK293 MPD ctr 2-2 inactive | TRPC4 ctr mod inactive | TRPC4 ctr inh 2 55% | TRPC6 block conf 36% | TRPC6 act confirm inactive
CSCCC(NC(=O)c1ccco1)C(=O)N1CCN(Cc2ccccc2)CC1 (stereo not drawn)	none
CCOc1cccc(C(=O)Nc2cc(-c3nn4c(C)nnc4s3)ccc2C)c1	none
CCN1CCN(c2cc(C)c3cc(NC(=O)c4ccc(Br)o4)ccc3n2)CC1	TRPC6 inh -5.45, TRPC4 block -6 | HEK293 MPD ctr-2 inactive | HEK293 MPD ctr 2-2 inactive | TRPC4 ctr mod -11.5% | TRPC4 ctr inh 2 42.5% | TRPC6 block conf inactive | TRPC6 act confirm inactive
COc1ccc(CCn2c(SCCN3CCCCC3)nc3ccccc3c2=O)cc1OC	TRPC6 inh -9.2 | TRPC4 spec 2 36% | TRPC4 spec -13% | HEK293 MPD ctr 2-1 inactive | HEK293 MPD ctr-1 -153% | TRPC6 block conf 59% | TRPC6 act confirm inactive
CS(=O)(=O)c1ccc(C(=O)OCC(=O)c2ccc(Cl)s2)cc1	none
S=C(NCc1ccncc1)Nc1cccc(Cl)c1	none
O=C(NCc1cccnc1)/C(=C/c1ccc(Cl)cc1)NC(=O)c1ccccc1	TRPC6 inh -5.62 | HEK293 MPD ctr-2 inactive | HEK293 MPD ctr 2-2 inactive | TRPC4 ctr mod inactive | TRPC4 ctr inh 2 inactive | TRPC6 block conf inactive | TRPC6 act confirm inactive
C=CCc1ccc(OCC(O)CN2CCN(c3ccccc3OC)CC2)c(OC)c1 (stereo not drawn)	none
CCCC(O)(CCN1CCOCC1)c1ccc(Cl)cc1 (stereo not drawn)	none
COC(=O)CC(N)c1ccc(OC)c2ccccc12 (stereo not drawn)	TRPC6 inh -5.3 | HEK293 MPD ctr-2 inactive | HEK293 MPD ctr 2-2 inactive | TRPC4 ctr mod inactive | TRPC4 ctr inh 2 inactive | TRPC6 block conf inactive | TRPC6 act confirm inactive
Cc1cccn2c(=O)c3cc(C#N)c(=N)n(CCCN4CCOCC4)c3nc12	TRPC6 inh -8.6 | HEK293 MPD ctr-2 -84% | HEK293 MPD ctr 2-2 118% | TRPC4 ctr mod -26% | TRPC4 ctr inh 2 68% | TRPC6 block conf 57% | TRPC6 act confirm inactive
CN1CCN(c2nc3c(c(=O)[nH]c(=O)n3C)n2CCSc2nnnn2-c2ccccc2)CC1	TRPC6 inh -8.49 | HEK293 MPD ctr-2 -236.0% | HEK293 MPD ctr 2-2 inactive | TRPC4 ctr mod -27.0% | TRPC4 ctr inh 2 62.0% | TRPC6 block conf 60.5% | TRPC6 act confirm inactive
Cc1nnc2ccc(-c3cccc(NC(=O)c4ccc(Br)o4)c3)nn12	none
O=C(O)CC(c1cccc2ccccc12)N1Cc2ccccc2C1=O (stereo not drawn)	TRPC4 PAM 34
COc1ccc(-n2nc(C(N)=O)nc2-c2ccccc2)cc1	TRPC6 inh -5.8 | HEK293 MPD ctr-2 inactive | HEK293 MPD ctr 2-2 inactive | TRPC4 ctr mod inactive | TRPC4 ctr inh 2 inactive | TRPC6 block conf 48%
CCC(C)(C)n1nnnc1C(c1cc(OC)ccc1OC)N1CCN(Cc2ccccc2)CC1 (stereo not drawn)	none
COc1cc(C)ccc1NC(=O)c1ccc(S(=O)(=O)N2CCOCC2)cc1	TRPC6 inh -6.1 | HEK293 MPD ctr-2 inactive | HEK293 MPD ctr 2-2 inactive | TRPC4 ctr mod inactive | TRPC4 ctr inh 2 inactive | TRPC6 block conf inactive | TRPC6 act confirm inactive
